Results from ChEMBL document CHEMBL1151692, “Substituted hippurates and hippurate analogs as substrates and inhibitors of peptidylglycine alpha-hydroxylating monooxygenase (PHM)” (Bioorg Med Chem, 2008).
Activity calls are given as the source filed them. The rule behind the calls is not given here. Where a SMILES comes first, the peptide text is derived from it. The star is where a group is joined. Dansyl = CN(C)c1cccc2c(S(=O)(=O)*)cccc12; NHOH = ON*

What was measured:
[1] = target: peptidylglycine alpha-amidating monooxygenase (Rattus norvegicus) (UniProt P14925); experiment: Inhibition of rat peptidylamidoglycolate lyase assessed as ascorbate-independent dealkylation of alpha-hydroxy-hipurate; design: concentration or dose not given beside the values; details: for inhibition: concentration not given here
[2] = target: T1, Peptidylglycine alpha-amidating monooxygenase (Rattus norvegicus) (UniProt P14925); experiment: Inhibition of rat recombinant peptidylglycine alpha-amidating monooxygenase in presence of DMSO
T1 sequence (whole entry): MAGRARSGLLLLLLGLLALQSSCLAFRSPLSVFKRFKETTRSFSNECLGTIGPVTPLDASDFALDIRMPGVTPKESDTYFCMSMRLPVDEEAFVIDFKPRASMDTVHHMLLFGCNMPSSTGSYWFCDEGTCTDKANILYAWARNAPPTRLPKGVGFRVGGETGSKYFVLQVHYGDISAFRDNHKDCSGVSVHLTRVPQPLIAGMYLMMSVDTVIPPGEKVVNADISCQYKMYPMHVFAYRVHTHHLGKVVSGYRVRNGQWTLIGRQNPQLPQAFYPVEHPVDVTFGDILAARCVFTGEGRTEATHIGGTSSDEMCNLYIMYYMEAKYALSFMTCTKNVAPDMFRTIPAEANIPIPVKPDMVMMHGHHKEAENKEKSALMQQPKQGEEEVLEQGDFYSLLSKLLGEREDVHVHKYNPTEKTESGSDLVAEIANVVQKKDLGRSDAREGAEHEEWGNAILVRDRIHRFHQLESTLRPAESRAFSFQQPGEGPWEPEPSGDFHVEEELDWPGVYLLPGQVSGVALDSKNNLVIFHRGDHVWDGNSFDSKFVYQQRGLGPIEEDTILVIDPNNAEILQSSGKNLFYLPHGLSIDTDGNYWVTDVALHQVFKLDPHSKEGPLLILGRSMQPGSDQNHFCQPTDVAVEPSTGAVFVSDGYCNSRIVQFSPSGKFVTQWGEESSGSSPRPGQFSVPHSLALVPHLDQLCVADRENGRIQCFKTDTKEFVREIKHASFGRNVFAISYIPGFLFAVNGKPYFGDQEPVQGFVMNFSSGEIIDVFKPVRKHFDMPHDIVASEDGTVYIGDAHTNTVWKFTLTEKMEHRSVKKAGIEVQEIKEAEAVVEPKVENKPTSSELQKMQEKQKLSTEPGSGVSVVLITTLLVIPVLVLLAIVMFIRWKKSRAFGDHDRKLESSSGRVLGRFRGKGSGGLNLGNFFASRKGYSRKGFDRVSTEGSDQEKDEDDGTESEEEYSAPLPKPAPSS

[3] = target: T1, Peptidylglycine alpha-amidating monooxygenase (Rattus norvegicus); experiment: Inhibition of rat recombinant peptidylglycine alpha-amidating monooxygenase assessed as inhibition of N-dansyl-Tyr-Val-Gly amidation
DU-145 [4] = experiment: Antiproliferative activity against human DU145 cells at 100 uM by trypan blue assay; type: functional
[5] = target: T1, Peptidylglycine alpha-amidating monooxygenase (Rattus norvegicus); experiment: Inhibition of recombinant rat peptidylglycine alpha-amidating monooxygenase assessed as inhibition of oxygen consumption at 28 mM
[6] = target: T1, Peptidylglycine alpha-amidating monooxygenase (Rattus norvegicus); experiment: Inhibition of rat recombinant peptidylglycine alpha-amidating monooxygenase assessed as inhibition of oxygen consumption at 0.9 mM
[7] = target: T1, Peptidylglycine alpha-amidating monooxygenase (Rattus norvegicus); experiment: Inhibition of recombinant rat peptidylglycine alpha-amidating monooxygenase assessed as inhibition of oxygen consumption of N-octanoylglycine at 28 mM
In short: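 Recombinant type A rat medullary thyroid carcinoma bifunctional PAM (15–50 μg) added to 100 mM MES/NaOH pH 6.0, 30 mM NaCl, 1% ethanol, 0.001% Triton X-100, 10 μg/mL catalase, 1.0 μM Cu(NO3)2, ascorbate, 200 μM N-octanoylglycine as substrate, and 28 mM test compound. The read-out is the initial rate of O2 consumption on an oxygen monitor at 37 °C.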

DU-145 [8] = experiment: Antiproliferative activity against human DU145 cells at 10 uM after 48 hrs by trypan blue assay; type: functional, cell-based
In short: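 DU 145 cells plated at 50,000 per well, allowed 24 h to adhere, then given medium containing 10 μM 4-HPR as positive control. Viable cells counted by trypan blue exclusion on a hemacytometer, with growth read at 48 h.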

DU-145 [9] = experiment: Antiproliferative activity against human DU145 cells at greater than 500 uM by trypan blue assay; type: functional, cell-based
[10] = target: T1, Peptidylglycine alpha-amidating monooxygenase (Rattus norvegicus); experiment: (§1) Activity of rat recombinant peptidylglycine alpha-amidating monooxygenase assessed as stimulation of oxygen consumption
[11] = target: T1, Peptidylglycine alpha-amidating monooxygenase (Rattus norvegicus); experiment: Ratio of Vm(app) to Km(app) for rat recombinant peptidylglycine alpha-amidating monooxygenase relative to hippuric acid
In short: (§2)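 Recombinant rat type A medullary thyroid carcinoma PAM (bifunctional), 15–50 μg, in 100 mM MES/NaOH pH 6.0, 30 mM NaCl, 1% ethanol, 0.001% Triton X-100, 10 μg/mL catalase, 1.0 μM Cu(NO3)2, 5.0 mM ascorbate, ~200 μM O2, 37 °C. Substrate generally 0.3–5.0 KM,app. Initial O2 consumption rates read by oxygen monitor and fit to Michaelis–Menten.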

[12] = target: T1, Peptidylglycine alpha-amidating monooxygenase (Rattus norvegicus); experiment: Ratio of Vm(app) to Km(app) for rat recombinant peptidylglycine alpha-amidating monooxygenase
In short: as §2

[13] = substrate: Cc1ccc(C(=O)NCC(=O)O)cc1; experiment: as §1
[14] = substrate: O=C(O)CNC(=O)CNC(=O)c1ccc([N+](=O)[O-])cc1; experiment: as §1
[15] = substrate: O=C(O)CNC(=O)c1ccccc1O; experiment: as §1
[16] = substrate: O=C(O)CNC(=O)OCc1ccccc1; experiment: as §1
[17] = substrate: O=C(O)CNC(=O)c1ccccc1I; experiment: as §1
[18] = substrate: O=C(O)CNC(=S)Cc1ccccc1; experiment: as §1
[19] = substrate: Nc1ccc(C(=O)NCC(=O)O)cc1; experiment: as §1
[20] = substrate: O=C(O)CNC(=O)/C=C/c1ccccc1; experiment: as §1
[21] = substrate: O=C(O)CNC(=O)C1CC1c1ccccc1; experiment: as §1
[22] = substrate: CCc1ccc(C(=O)NCC(=O)O)cc1; experiment: as §1
[23] = substrate: O=C(O)CNC(=S)CCc1ccccc1; experiment: as §1
[24] = substrate: O=C(O)CNC(=O)CCc1ccccc1; experiment: as §1
[25] = substrate: O=C(O)CNC(=O)c1ccc(Br)cc1; experiment: as §1
[26] = substrate: COc1ccc(C(=O)NCC(=O)O)cc1; experiment: as §1
[27] = substrate: O=C(O)CNC(=O)c1cccc(Cl)c1; experiment: as §1
[28] = substrate: O=C(O)CNC(=O)c1ccc(Cl)cc1; experiment: as §1
[29] = substrate: O=C(O)CNC(=O)CNC(=O)CCl; experiment: as §1
[30] = substrate: O=C(O)CNC(=O)[C@@H]1CCC(=O)N1; experiment: as §1
[31] = substrate: O=C(O)CNC(=O)CCCCc1ccccc1; experiment: as §1
[32] = substrate: O=C(O)CNC(=O)CNC(=O)c1ccccc1; experiment: as §1
[33] = substrate: Cc1ccccc1C(=O)NCC(=O)O; experiment: as §1
[34] = substrate: O=C(O)CNC(=O)c1ccco1; experiment: as §1
[35] = substrate: CCCc1ccc(C(=O)NCC(=O)O)cc1; experiment: as §1
[36] = substrate: C[C@@H](NC(=O)c1ccccc1)C(=O)O; experiment: as §1
[37] = substrate: O=C(O)CNC(=O)CCCCCCCc1ccccc1; experiment: as §1
[38] = substrate: O=C(O)CNC(=O)SCc1ccccc1; experiment: as §1
[39] = substrate: O=C(O)CNC(=O)c1ccc(C(F)(F)F)cc1; experiment: as §1
[40] = substrate: O=C(O)CNC(=O)c1ccc(O)cc1; experiment: as §1
[41] = substrate: Nc1ccccc1C(=O)NCC(=O)O; experiment: as §1
[42] = substrate: O=C(O)CNC(=O)CNC(=O)CNC(=O)c1ccccc1; experiment: as §1
[43] = substrate: O=C(O)CNC(=O)CCCCCc1ccccc1; experiment: as §1
[44] = substrate: O=C(O)CNC(=O)Nc1ccccc1; experiment: as §1
[45] = substrate: O=C(O)CNC(=O)c1ccc([N+](=O)[O-])cc1; experiment: as §1
[46] = substrate: O=C(O)CNC(=O)/C=C/c1ccco1; experiment: as §1
[47] = substrate: Cc1cccc(C(=O)NCC(=O)O)c1; experiment: as §1

O=C(O)COC(=O)Nc1ccccc1
inhibition [1]: < 5%

CC(C)C[C@H](NC(=O)[C@@H]1CCCN1)C(=O)NCC(=O)NO (H-Pro-Leu-Gly-{NHOH})
inhibition [1]: < 5%

CCCCCCCCCCCC(=S)SCC(=O)O
inhibition [1]: < 5%

O=C(O)CSC(=S)c1ccccc1
Kis [2]: 49 µM | Kis [3]: 39 µM | inhibition [1]: < 5%

O=C(O)CSC(=S)CCc1ccccc1
Kis [2]: 30 µM | Kis [3]: 9.4 µM | inhibition [1]: < 5%

O=C(O)CNC(=S)Nc1ccccc1
inhibition [1]: < 5%

O=C(NO)c1ccccc1O
inhibition [1]: < 5%

O=C(O)CSC(=S)Nc1ccccc1
IC50 [1]: 3.5 mM

O=C(NCC[C@H](O)C(=O)O)OCc1ccccc1
inhibition [1]: < 5%

CCOC(=O)CSC(=S)c1ccc(C)cc1
inhibition at 100 µM (DU-145 [4]): ≤ 10% | inhibition [1]: < 5%

O=C(O)CSc1ccccc1
inhibition [1]: < 5%

O=C(NCP(=O)(O)O)c1cccnc1
Activity [5]: Active | Activity [6]: Active | inhibition [1]: < 5% | Activity [7]: inactive

CC(NC(=S)c1ccccc1)C(=O)O (configuration not stated)
inhibition [1]: < 5%

O=C(O)CONC(=O)c1ccccc1
inhibition [1]: < 5%

CC(SC(=S)c1ccccc1)C(=O)O (racemic)
inhibition [1]: < 5%

Cc1ccc(C(=S)SCC(=O)O)cc1
inhibition [1]: < 5%

CC(C#N)(CCC(=O)O)SC(=S)c1ccccc1 (configuration not stated)
inhibition [1]: < 5%

NCC(=O)NNC(=O)OCc1ccccc1
inhibition [1]: < 5%

CC1=C(/C=C/C(C)=C/C=C/C(C)=C/C(=O)Nc2ccc(O)cc2)C(C)(C)CCC1
Activity (DU-145 [8]): Active

COC(=O)CNC(=O)[C@@H](NC(=O)[C@H](Cc1ccc(O)cc1)NS(=O)(=O)c1cccc2c(N(C)C)cccc12)C(C)C (Dansyl-Tyr-Val-Gly-OMe)
Kis [3]: 54 µM

O=C(O)CSC(=S)Cc1ccccc1
Kis [2]: 13 µM | Activity (DU-145 [9]): Active | Kis [3]: 7.9 µM | inhibition [1]: < 5%

O=C(NC(CSC(=O)c1ccccc1)C(=O)O)c1ccccc1 (single isomer, unassigned)
inhibition [1]: < 5%

CC(=O)NCC(=O)NCC(=O)O
Vmax(app) [10]: 8.9 s⁻¹ | Activity [11]: 1 | Ratio [12]: 5.9 ×10³ /M/s

O=C(O)CCSC(=S)Nc1ccccc1
inhibition [1]: < 5%

O=C(O)CNCc1ccccc1
inhibition [1]: < 5%

O=C(N[C@H](CO)C(=O)O)c1ccccc1
inhibition [1]: < 5%

O=C(O)CNC(=O)CSc1ccccc1
Vmax(app) [10]: 4.6 s⁻¹ | Activity [11]: 4 | Ratio [12]: 2.5 ×10⁴ /M/s

B1: Peptidylglycine alpha-amidating monooxygenase (Rattus norvegicus), P14925 (protein)
chain: T1 sequence (whole entry)
Km [13]: 1800 µM | Km [14]: 110 µM | Km [15]: 860 µM | Km [16]: 590 µM | Km [17]: 3400 µM | Km [18]: 24 µM | Km [19]: 2600 µM | Km [20]: 230 µM | Km [21]: 900 µM | Km [22]: 1200 µM | Km [23]: 38 µM | Km [24]: 940 µM | Km [25]: 520 µM | Km [26]: 820 µM | Km [27]: 2200 µM | Km [28]: 620 µM | Km [29]: 420 µM | Km [30]: 310 µM | Km [31]: 150 µM | Km [32]: 78 µM | Km [33]: 4300 µM | Km [34]: 2700 µM | Km [35]: 1200 µM | Km [36]: 84000 µM | Km [37]: 100 µM | Km [38]: 59 µM | Km [39]: 770 µM | Km [40]: 1700 µM | Km [41]: 1400 µM | Km [42]: 310 µM | Km [43]: 51 µM | Km [44]: 360 µM | Km [45]: 470 µM | Km [46]: 1200 µM | Km [47]: 1400 µM
